Screening data as filed in PubChem.
The list is not random: actives were taken first. Their share in the collection is about 4.3%.
STAT1 blocker: reduces IFN-gamma driven STAT1 reporter signal; NIH 3T3 STAT1-luciferase reporter, luminescence; inhibition, % at 5.5 µM; actives 0.35% (n = 200,000); AID 920;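 active = inhibition above a set limit, the mean inhibition across all tested compounds plus 3 SD, cut at about 34% in these data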
STAT3 blocker: STAT3 signaling inhibition. U3A cells, IL-6 STAT3-luciferase reporter, luminescence; host cell line lacks STAT1. inhibition, % at 5.5 µM. actives 0.89% (n = 190,000);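 active = inhibition above the mean inhibition across all screened compounds plus 3 SD, cut at about 44% in these data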
STAT1 activator: STAT1 signaling activation | NIH 3T3 STAT1-luciferase reporter, IFN-gamma, luminescence; 100% = IFN-gamma alone, no compound | activation (% of control), % at 5.5 µM | actives 2.6% (n = 200,000) | AID 932;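 active = activation above the screen-wide mean activation plus 3 SD, cut at about 130% in these data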
STAT3 activator: STAT3 signaling activation. U3A cells, IL-6 STAT3-luciferase reporter, luminescence; 100% = signal with IL-6 EC80 alone. activation (% of control), % at 5.6 µM. actives 0.91% (n = 190,000). AID 871;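 active = activation above the screen-wide mean of compound activation plus 3 SD, cut at about 130% in these data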
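Material: STAT3-luciferase reporter U3A cells; Probe or stimulus: IL-6 (33 ng/mL); Incubation: compound pre-incubation 1 h before IL-6, then 6 h stimulation at 37 °C; Technique: luminescence from STAT3-driven luciferase reporter; Evaluation: % activation versus median of IL-6-stimulated wells; Controls: IL-6-only high control.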
Large screens that a line does not name were inactive.

COc1cc(O)sc1C=Nc1ccc(Cl)cc1	STAT1 activator 132
CCn1c(/C=C/c2ccccc2)nc2ccccc21	STAT1 activator 133
CC(C)c1ccc(NC(=O)c2cccnc2)cc1	STAT1 activator 143
O=C1Nc2ccccc2S/C1=C\C(=O)N1CCCC1	none
Cc1cccc(NC(=O)c2cc3ccccc3o2)c1	STAT1 activator 136
O=C(c1cc2ccccc2c(=O)o1)N1CCCCCC1	none
CCN(CC)C(=O)CCc1nnc(Cc2cccc(C(F)(F)F)c2)o1	STAT1 activator 146
Cc1oc(-c2ccccc2Cl)nc1CN1CCCN(C(=O)c2ccco2)CC1	none
Nc1nc(SCc2ccc(Cl)cc2Cl)nc2nc3c(cc12)CCCC3	none
O=C(/C=C/Nc1ccccc1C(=O)O)c1cccs1	STAT1 activator 143
COc1ccccc1C(=O)NNC(=O)c1ccncc1	none
O=C(O)c1ccccc1C(=O)c1cccs1	none
c1ccc(Nc2nc(-c3cccnc3)cs2)nc1	STAT1 activator 144
COc1ccc(NC(=O)c2ccccc2C)c(OC)c1	none
O=c1[nH]c(CSc2nc3ccccc3[nH]2)nc2c1cnn2-c1ccccc1	none
COc1ccccc1N=c1oc2cc(O)ccc2cc1C(N)=O	none
O=C(c1cc(COc2c(F)cccc2F)on1)N1CCC(c2ccccc2F)C1 (centres undefined)	STAT1 activator 132
O=C(COc1ccccc1)Nc1ccccc1Cl	STAT1 activator 132
Cc1ccc(-c2csc(NC(=O)c3ccno3)n2)cc1	STAT1 activator 131
CN(CC(=O)NCCc1ccc(F)cc1)Cc1cccc(Cl)c1	none
CC12CN(NC(=O)c3ccccc3F)C3(C#N)CC1CCC23C (centres undefined)	none
CC(C)C(NC(=O)C1CCCCC1)C(=O)Nc1ccc2c(c1)OCCO2 (centres undefined)	STAT1 activator 132
Cc1nsc(Nc2ccc([N+](=O)[O-])cc2)c1C#N	none
Cc1ccc(C(=O)NCC(=O)OCC(=O)Nc2ccccc2[N+](=O)[O-])cc1	none
O=C(NCc1ccco1)c1ccc(Oc2ccccc2)cc1	none
O=c1[nH]nc(SCc2nc3ccccc3s2)n1C1CC1	none
CCOC(=O)C1(Cc2ccccc2C)CCCN(C(=O)c2cc(CC)nn2C)C1 (centres undefined)	none
CCCn1c(SCC(=O)NCc2ccc(F)cc2)n[nH]c1=O	none
Oc1ccc(-c2csc(Nc3ncccn3)n2)cc1	STAT1 activator 146
COc1ccc(N=Cc2[nH]c3ccccc3c2O)cc1	none
Clc1ccc2nc(CSc3nncn3-c3ccccc3)cn2c1	none
COc1ccc(O)c(C(=O)CC(=O)c2ccccc2C)c1	STAT1 activator 145.1
COc1ccc(NC(=O)CSc2nnc(NC(C)=O)s2)c([N+](=O)[O-])c1	none
CSc1ccccc1NC(=O)c1ccccc1C	none
CCOc1ccc(S(=O)(=O)N(C)c2ccc(OCC(=O)Nc3nc(-c4cc(OC)ccc4OC)cs3)cc2)cc1	none
COc1ccccc1C(=O)NNC(=O)c1cccc(F)c1	STAT1 activator 146
CCN1/C(=C2\C(=O)N(C)C(=S)N2C)C=Cc2cc(C)ccc21	none
O=C(CCc1ccccc1)c1nnc(-c2ccccc2)o1	none
Cc1cccn2cc(-c3ccc(Cl)cc3)nc12	none
CCn1nc2cc(C(=O)NCCc3cccs3)ccc2c1OC	STAT1 activator 133.1
COc1ccc(-c2csc(NC(=O)c3ccoc3C)n2)cc1	STAT1 activator 133
O=C(NC(c1ccccc1)c1ccccc1)c1cccc(S(=O)(=O)NCc2ccccc2)c1	none
COC(=O)[C@@]1(Cc2ccc(F)cc2)[C@H]2c3cc(C(=O)N(C)C)n(Cc4c(CO)[nH]cc(C)c4=O)c3C[C@H]2CN1C(=O)c1ccccc1	none
S=C(N/N=C/c1ccc2ncccc2c1)Nc1cccnc1	STAT1 blocker 39, STAT3 blocker 68
COc1ccc(CNC(=O)CCC(=O)N2CCN(S(=O)(=O)c3ccc(Cl)cc3)CC2)cc1	none
N#CCCN(Cc1cccnc1)C(=S)NC(=O)C1CC1	none
Cn1cc(CNCc2ccc(OC(F)(F)F)cc2)c(-c2ccc3c(c2)OCCO3)n1	STAT3 blocker 56
O=C(c1cccc(F)c1)N1CCN(Cc2c[nH]c3ccccc23)CC1	STAT3 activator 168
Cc1nc(N)sc1N=Nc1ccc(F)cc1	STAT1 activator 136
O=C(Nc1ccc2c(c1)CCC2)C1CCCN(c2ncccn2)C1 (centres undefined)	STAT1 activator 144
Cc1cccc(Nc2ncnc3ccccc23)c1	none
c1cn(-c2ccc(-c3ccnc4ncnn34)cc2)cn1	none
Cc1ccccc1NC(=O)/C=C/c1cccs1	STAT1 activator 129.0
CC1(C)Cc2c(sc(NC(=O)c3ccc(Br)o3)c2C#N)CO1	STAT1 activator 133
Cn1c(SCc2ccccc2F)nnc1-c1cnccn1	STAT1 activator 137
CC1CCC/C(=C\Nc2ccc(C(=O)O)cc2)C1=O (centres undefined)	STAT1 activator 149
CC(=O)Nc1nc2c(s1)C(=O)NCCC2	none
CCOc1ccccc1NC(=O)Nc1ccc(Br)cc1C	none
O=C1CN(C(=O)COc2ccc(Br)cc2)c2ccccc2N1	none
O=C1N2CCCc3cccc(c32)C12Nc1ccccc1S2 (centres undefined)	STAT3 activator 135
Cc1cccc(C(=O)N/N=C/c2ccccn2)c1	STAT1 activator 136
CC(=O)c1ccc(-c2nc3ccccc3n2C)o1	STAT1 activator 130
O=[N+]([O-])c1cccn2cc(-c3ccc(Br)cc3)nc12	STAT1 activator 140
C=CCNc1nc(NCc2ccccc2)c(C#N)c2c1CN(C)CC2	STAT3 activator 133
Cc1ccc2oc(-c3ccccc3)nc2c1	STAT1 activator 134
Cc1cccn2cc(CSc3ccccc3N)nc12	STAT1 activator 139
CSc1ccc(-c2cc(=O)c3ccccc3o2)cc1	STAT1 activator 134.2, STAT3 activator 141.0
Cc1occc1C(=O)Nc1ccc2c(c1)OCCO2	STAT1 activator 131
O=C(/C=C/c1ccco1)Nc1cccc2cccnc12	none
O=C(COC(=O)C1CC1)Nc1ccc(OC(F)F)cc1	none
O=C(O)c1ccc2oc(SCC(=O)N3CCCCC3)nc2c1	STAT1 activator 137
O=C1Nc2ccccc2S/C1=C/Nc1cccc(Cl)c1	STAT1 activator 130
O=C(Nc1ccc2oc(-c3ccccc3)nc2c1)c1cccnc1	none
COc1cccc(N2CCN(c3ncnc4c3[nH]c3ccc(F)cc34)CC2C)c1 (centres undefined)	STAT1 blocker 68, STAT3 blocker 75
CC(OC(=O)C1=Cc2ccccc2OC1)C(=O)NC(C)(C)C (centres undefined)	none
CC(C)NS(=O)(=O)c1ccc(OCC(=O)N2CCCC2)cc1	none
O=c1[nH]c2cc3ccccc3cc2nc1C(F)(F)F	none
O=C(CSC1=NCCN1)Nc1cccc([N+](=O)[O-])c1	STAT1 activator 133
